# Measured values reported in publication PMC4334733 (International journal of toxicology, 2015).
# Values joined by “and” are separate entries in the source; they are usually repeats but may differ in a detail not shown here. Equal entries are not always repeated. “Also recorded” adds a separate entry of the source. Structures can show the parent of a compound that is named as a salt.
# Columns and labels:
# Female BALB/c mice = test: 13-week daily oral toxicity study of TDF; type: in vivo, mouse; conditions: for Clinical Chemistry, Day 29 and Day 92: CHO cholesterol, TRI triglycerides
# kidney gene expression = test: Toxicogenomics: microarray gene expression analysis of kidney; type: in vivo, mouse
# liver gene expression = test: Toxicogenomics: microarray gene expression analysis of liver; type: in vivo, mouse; conditions: 1000 mg/kg TDF for 91 days vs vehicle
# How it was run: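 Female BALB/c mice received 1000 mg/kg by daily oral gavage for 91 days, or vehicle (50 mM trisodium citrate dihydrate), n=7 per group. They were killed on Day 92, 24 hr after the last dose. Total RNA from a 20–50 mg left liver lobe section was hybridized to Mouse Gene 1.0 ST arrays. Fold change versus vehicle was tested by t-test with Benjamini-Hochberg correction.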
# Wistar rats = conditions: 600 mg/kg TDF for 5 weeks; cited from earlier work
# rats = conditions: oral 100 mg/kg TDF for 8 weeks; cited from earlier work
# [1] = type: in vivo, mouse
# How it was run: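 Female BALB/c mice were gavaged daily (10 ml/kg) at 50, 500 or 1000 mg/kg; the vehicle was 50 mM trisodium citrate dihydrate. Tenofovir was quantified against 2.5–2000 ng/ml plasma standards using peak area ratio to indinavir and 1/y-weighted linear regression. Noncompartmental Cmax, Tmax and AUClast were derived.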
# [2] = kidney, 1000 mg/kg TDF for 91 days vs vehicle, regulation Down, p<0.05, N=7
# [3] = kidney, 1000 mg/kg TDF for 91 days vs vehicle, regulation Up, p<0.05, N=7
smiles,measurement,setting,value
"CC(C)OC(=O)OCOP(=O)(CO[C@H](C)Cn1cnc2c(N)ncnc21)OCOC(=O)OC(C)C [TDF, Tenofovir disoproxil fumarate]",Survival,"Female BALB/c mice; TDF 0, 50, 500 or 1000 mg/kg po daily for 1, 28 or 91 days",All animals survived until their scheduled sacrifice
same,Clinical Observations: Gasping (incidence),Female BALB/c mice; TDF 50 mg/kg po daily,0
same,Clinical Observations: Hunched Posture (incidence),Female BALB/c mice; TDF 50 mg/kg po daily,0
same,Clinical Observations: Hypoactivity (incidence),Female BALB/c mice; TDF 50 mg/kg po daily,0
same,Clinical Observations: Ruffled Fur (incidence),Female BALB/c mice; TDF 50 mg/kg po daily,9 out of 35 and 9 of 35
same,Mortality,Female BALB/c mice; TDF 50 mg/kg po daily,0
same,"Clinical Chemistry, Day 29 and Day 92",Female BALB/c mice; TDF 50 mg/kg po daily,"^↓(CHO, TRI)"
same,Clinical Observations: Gasping (incidence),Female BALB/c mice; TDF 500 mg/kg po daily,0
same,Clinical Observations: Hunched Posture (incidence),Female BALB/c mice; TDF 500 mg/kg po daily,0
same,Clinical Observations: Hypoactivity (incidence),Female BALB/c mice; TDF 500 mg/kg po daily,0
same,Clinical Observations: Ruffled Fur (incidence),Female BALB/c mice; TDF 500 mg/kg po daily,9 out of 35 and 9 of 35
same,Mortality,Female BALB/c mice; TDF 500 mg/kg po daily,0
same,"Clinical Chemistry, Day 29 and Day 92",Female BALB/c mice; TDF 500 mg/kg po daily,"^↓(CHO, TRI)"
same,Clinical Observations: Gasping (incidence),Female BALB/c mice; TDF 1000 mg/kg po daily,two mice and 2 of 35
same,Clinical Observations: Hunched Posture (incidence),Female BALB/c mice; TDF 1000 mg/kg po daily,one mouse and 1 of 35
same,Clinical Observations: Hypoactivity (incidence),Female BALB/c mice; TDF 1000 mg/kg po daily,two mice and 2 of 35
same,Clinical Observations: Ruffled Fur (incidence),Female BALB/c mice; TDF 1000 mg/kg po daily,31 out of 35 and 31 of 35
same,Histopathology: Liver (Days 29 and 92),Female BALB/c mice; TDF 1000 mg/kg po daily,Minimal/Mild Cytomegaly
same,Mortality,Female BALB/c mice; TDF 1000 mg/kg po daily,0
same,Body Weight,"Female BALB/c mice; TDF 1000 mg/kg po daily, vs control",significantly lower mean body weights; also recorded: ^↓(Days 36 and 43)
same,"Clinical Chemistry, Day 29 and Day 92",Female BALB/c mice; TDF 1000 mg/kg po daily,"^↓(CHO, TRI)"
same,Liver cytomegaly after 4-week recovery,"Female BALB/c mice; TDF 1000 mg/kg, Day 119 necropsy",not present; also recorded: not observed
same,Decreases in cholesterol (CHO) and triglyceride (TRI) levels,"Female BALB/c mice; TDF 1000 mg/kg, study Days 29 and 92",30–48%
same,"Liver cytomegaly, minimal or mild (incidence)","Female BALB/c mice; TDF 1000 mg/kg/day for 28 days, necropsy Day 29",7 of 10
same,"Liver cytomegaly, minimal or mild (incidence)","Female BALB/c mice; TDF 1000 mg/kg/day for 91 days, necropsy Day 92",6 of 15
same,Histopathologic changes in the kidneys,Female BALB/c mice; any dose group,No histopathologic changes
same,Fold change of gene expression in the kidney (all changes),"kidney gene expression; 1000 mg/kg TDF vs vehicle, Day 92",less than 2 fold
same,"Fold Change, Cyp4b1",kidney gene expression; [2],1.60 fold
same,"Fold Change, Polr3e",kidney gene expression; [2],1.87 fold
same,"Fold Change, Gm10804 (predicted gene 10804)",kidney gene expression; [3],1.65 fold
same,"Fold Change, Rorc (RAR-related orphan receptor gamma)",kidney gene expression; [3],1.77 fold
same,"Fold Change, Cml3 (camello-like 3)","liver gene expression; down expressed, p<0.05, N=7",2.08 fold
same,"Fold Change, Gm4952","liver gene expression; down expressed, p<0.05, N=7",2.15 fold
same,"Fold Change, Gm15401","liver gene expression; down expressed, p<0.05, N=7",2.44 fold
same,"Fold Change, Rgs16","liver gene expression; down expressed, p<0.05, N=7",2.86 fold
same,"Fold Change, Serpinb1a","liver gene expression; down expressed, p<0.05, N=7",2.70 fold
same,"Fold Change, Gria3","liver gene expression; upward expressed, p<0.05, N=7",3.34 fold
same,"Fold Change, Phlda3","liver gene expression; upward expressed, p<0.05, N=7",2.41 fold
same,"Fold Change, Rdh11","liver gene expression; upward expressed, p<0.05, N=7",2.09 fold
same,"Fold Change, Snord116","liver gene expression; upward expressed, p<0.05, N=7",2.15 fold
same,"Fold Change, Sult1e1","liver gene expression; upward expressed, p<0.05, N=7",4.39 fold
same,"Fold Change, Cdkn1a (cyclin-dependent kinase inhibitor 1A, P21)","liver gene expression; upward expressed, p<0.05, N=7, 1000 mg/kg",3.7 fold and 3.70 fold
same,Nephrotoxicity,Wistar rats,nephrotoxicity was observed
same,Renal toxicity,rats,induced renal toxicity
C[C@H](Cn1cnc2c(N)ncnc21)OCP(=O)(O)O [Tenofovir],Liver cytomegaly,Female BALB/c mice; 50 or 500 mg/kg/day,not present
same,Mouse AUC plasma level of tenofovir relative to healthy volunteers,"[1]; after 1000 mg/kg dose, human value ref 29",approximately eight
same,Accumulation between dosing Days 1 and 91 (Cmax or AUC),"[1]; plasma tenofovir, oral TDF 50-1000 mg/kg daily",no evidence of accumulation
